High-throughput results from PubChem BioAssay.
This is one part of a sample in which hits are shown more often than they occur.
XBP1 UPR activ: activators of adaptive XBP1 UPR arm, primary screen, cell-based, CHO-XBP1 luciferase reporter, luminescence, uHTS; IRE1-XBP1 UPR activation; percent of tunicamycin response, DMSO as zero; activation, % at 20 µM; 330,000 compounds, 0.33% hits;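 active = versus positive control, 20 µM dose yields 30% or more activation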;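 note: 100% = tunicamycin at 10 µg/mL and 0% = DMSO only wells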
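Test system: CHO-XBP1 luciferase reporter cells | Buffer or medium: Serum-containing F12 medium, 10% FBS | Schedule: 6 h compound exposure at 37 °C, 5% CO2 | Detection: Steady-Glo luciferase glow luminescence, 10 min after reagent addition | Read-out basis: Activation, % of tunicamycin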
Dynein transport: inhibitors of GR-EGFP nuclear translocation, primary screen, dynein cargo transport inhibitor project, imaging, high-content, 3617.4 mouse cells | test concentration mostly 20 µM; stimulated with dexamethasone, 1 µM; hits give low values | z-score, hits read low | 220,000 compounds, 0.47% hits | AID 1381, 2008;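 active = plate z-score of nuclear minus cytoplasmic receptor signal below a set negative limit, without overly bright fluorescence or cell loss, cut at about -3.5 in these data, passing the limit was not always enough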;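 note: z-score of nuclear minus cytoplasmic ring GR-EGFP intensity difference per well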
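medium = tetracycline-free induction medium containing charcoal-stripped FBS | also added = 1.0 µM final dexamethasone stimulus | schedule = 48 h induction, 1 h compound, 30 min dex at 37 °C | technique = fixed, Hoechst-stained cells imaged at 10x for EGFP | measure = GR-EGFP nuclear translocation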
UPR CHOP act: activators of apoptotic CHOP UPR arm, primary screen, cell-based, CHO-CHOP luciferase reporter, luminescence, uHTS; UPR activation; percent of tunicamycin response over DMSO baseline; activation, % at 10 µM; 330,000 compounds, 0.34% hits;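 active = at 10 µM dose, activation of 40% or more, normalized to positive control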;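 note: 100% = tunicamycin at 10 µg/mL and 0% = DMSO alone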
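Assay system: CHO-CHOP cells, stable luciferase reporter of PERK-eIF2a-CHOP signalling / Buffer or medium: F12 plus 10% serum / Compound dosing: one dose, 10 µM in 0.5% DMSO / Times: 6 h compound treatment, 37 °C / Technique: luciferase luminescence / Read-out: % reporter activation, DMSO baseline versus tunicamycin full activation / Benchmarks: tunicamycin and DMSO controls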
CHOP inhibitor: inhibitors of CHOP promoter induction, primary screen, cell-based, unfolded protein response, luciferase reporter | CHO-K1 CHOP-promoter luciferase, tunicamycin-induced, 15-18 h | inhibition, % at 10 µM | 220,000 compounds, 3.8% hits | AID 2732, 2010;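 active = compounds that reduced the stress-induced luciferase reporter signal by more than about 70% of percent inhibition, limit read from the data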;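 note: 0% = tunicamycin plus vehicle and 100% = wells without tunicamycin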
B2AR ag: beta2AR agonists driving receptor internalization, primary screen, cell-based, FAP fluorogen, flow cytometry. Beta-2 adrenergic receptor (Homo sapiens), P07550. Am2.2-beta2AR cells. response, % (test concentration not listed). 340,000 compounds, 0.43% hits;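 active = response above a set limit, near 3 SD of response in nonfluorescent compounds, cut at about 42% in these data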
p-CIP stab down: p/CIP-EGFP fusion destabilizers, primary screen, fluorescence, F442A cells; Q05BA5; 16 h; 290,000 compounds, 0.01% hits; decrease of EGFP signal, % at 10 µM;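 active = EGFP signal decrease of at least 30% at 10 µM or well 3 SD below plate mean, unless failing retest; inactive = the rest, including hits failing retest or dose response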
CHOP inh conf: retest of CHOP induction inhibitors, confirmation, cell-based. inhibition, % at 10 µM. shares compounds with CHOP inhibitor. 2,100 compounds, 45% hits. AID 504437, 2011. CHO-CHOP promoter luciferase reporter, tunicamycin-induced, luminescence;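 active = mean of three repeat readings of reporter signal inhibition above a set limit, cut at about 70% in these data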;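 note: 0% = tunicamycin plus vehicle and 100% = wells lacking tunicamycin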
* marks the source's active call; other numbers are inactive results; · = no result shown.

SMILES	XBP1 UPR activ	Dynein transport	UPR CHOP act	CHOP inhibitor	B2AR ag	p-CIP stab down	CHOP inh conf
OC12CCCCC1C(c1ccc3c(c1)OCO3)N(Cc1cccc(F)c1)CC2 (stereo unspecified)	·	-0.2	·	61	-4	-12	·
CCOC(=O)c1c(C(C)(C)C)oc2ccc(O)cc12	1	0.12	0	104*	-1	-3	106*
FC(F)C(F)(F)C(F)(F)C(F)(F)c1cc(-c2ccccc2)n[nH]1	0	-1.2	0	106*	1	-10	111*
Cc1ccc(/C=N/N2C(=S)SC(C)(C)C2N(O)C(=O)Nc2ccc([N+](=O)[O-])cc2)cc1 (stereo unspecified)	6	-0.6	3	103*	35	3	78*
O=C1c2ccccc2C(=O)N1OS(=O)(=O)c1ccccc1	·	1	·	108*	·	4	-58
N#CC1=C(N)C(C#N)(C#N)[C@H](c2cccnc2)[C@H]2CN(C(=O)OCc3ccccc3)CC=C12	1	-0.28	2	45	9	-8	·
O=c1onc2cnc3ccccc3n12	·	·	·	10	·	·	·
CCOc1ccc(S(=O)(=O)N2CCCC(C(=O)NCc3cccnc3)C2)cc1 (stereo unspecified)	-6	·	2	·	-5	0	·
COc1ccc(CN2CCN(Cc3cccn3-c3ncccn3)CC2CCO)c(C)c1C (stereo unspecified)	0	-0.49	-1	12	0	-9	·
COc1ccc(OCc2nnc(NC(=O)Nc3ccc(F)cc3)s2)cc1	-2	0.62	-1	101*	1	-1	0
Cc1ccc(NC(=O)COc2ncnc3c(Cl)cc(Cl)cc23)cc1[N+](=O)[O-]	0	-0.39	-1	104*	-2	-7	4
CCC1C(c2ccccc2)N(C)C(c2ccccc2)CC1(O)c1ccccc1 (stereo unspecified)	9	-0.047	0	99*	24	-2	43
O=S(=O)(Nc1ccc(-n2cccc2)cc1)c1ccc(Cl)cc1Cl	2	-0.2	1	102*	0	-8	15
COc1ccc(Cn2c(/C=C/c3ccccc3)nc3ccccc32)cc1	7	·	8	47	-6	3	·
COc1ccc(NC(=O)Nc2nnc(-c3ccccc3SCc3ccccc3)s2)cc1	5	-0.94	0	98*	3	-4	27
Cc1oc2c(C)c(O)ccc2c(=O)c1-c1cnn(-c2ccccc2)c1	4	3	5	104*	-9	2	-16
CCc1ccc(-c2cc(C(=O)N3N=C(C(F)F)CC3(O)C(F)F)c3ccccc3n2)cc1 (stereo unspecified)	9	-0.072	8	110*	8	-4	113*
CCn1c(SCC(=O)Nc2sc3c(c2C#N)CCCC3)nnc1-c1ccco1	-3	3.4	1	30	-14	-4	·
Cc1ccc(NC(=O)C2=C(c3ccccc3)S(=O)(=O)CCS2(=O)=O)cc1	-8	-3	-10	109*	53*	11	69
Cc1ccccc1C(=O)NNC(=S)NC(=O)c1ccc(Cl)cc1Cl	-1	-1.1	-1	96*	4	4	12
N#CC1(NC(=O)CSc2nnc3n2CCCCC3)CCCCC1	0	·	1	·	0	·	·
CSc1nc(C)nc(N/C=C(\C#N)S(=O)(=O)c2ccccc2Cl)n1	-2	-1.6	-1	4	9	-1	·
Cc1ccc(S(=O)(=O)N(C)c2ccc(OC(=O)c3ccc(=O)[nH]c3)cc2)cc1	-7	-0.69	0	17	8	13	·
COc1ccc(/C=N/NC(=O)COc2ccccc2-c2ccccc2)cc1	9	1.7	1	106*	13	-24	11
O/N=C/c1ccccc1Oc1ccccc1	-1	-0.11	-2	18	-4	-13	·
SMILES	XBP1 UPR activ	Dynein transport	UPR CHOP act	CHOP inhibitor	B2AR ag	p-CIP stab down	CHOP inh conf
COc1ccc(Nc2nc(N)nc(CN3CCOCC3)n2)cc1	-2	-0.28	0	25	2	-4	·
CC(=O)c1cccc(S(=O)(=O)NCCC(=O)Nc2ccc(S(N)(=O)=O)cc2)c1	-2	·	-2	·	4	-20	·
Cc1ccc(NC(=O)c2nc(S(=O)(=O)Cc3ccccc3)ncc2Cl)cc1	-11	·	1	·	13	-23	·
CC(C)(C)c1ccc(C(=O)NNC(=O)c2cccc(Br)c2)cc1	11	0.27	1	102*	0	-1	94*
COc1ccc2[nH]c3c(c2c1)CCN1C(=O)C(CC(=O)NC(C)(C)C)C[C@H](C(=O)N(C(C)C)C(C)C)[C@@]31C (stereo partly specified)	1	·	3	·	-4	·	·
CCOC(=O)c1cnc(-n2nc(C)cc2C)nc1NCCc1ccccc1	16	-0.23	37	101*	-8	-6	-8
CC(=O)OCC1O[C@@H](O[C@@H]2C[C@H]3C(C)(C)[C@H](OC(C)=O)CC[C@]3(C)[C@H]3CC[C@]45C[C@]4(CC[C@H]5[C@@H](C)C[C@@H](O)[C@H](O)C(C)(C)O)[C@@]32C)[C@H](O)[C@@H](O)[C@@H]1O (stereo partly specified)	29	-0.58	5	106*	·	-1	120*
CCCOc1ccc(N2C(=O)CC(NNC(=O)c3ccc(COc4ccccc4)o3)C2=O)cc1 (stereo unspecified)	-2	0.1	0	102*	-12	0	19
Cc1cccc(C)c1NC(=O)CN1CCCC1	5	·	2	·	1	·	·
CCCCN=c1scc(-c2ccc3c(c2)NC(=O)CO3)n1N=C1CCCC1	0	-0.53	0	106*	-10	-9	105*
CCC(CC)Nc1ccc(C(CC(N)=O)NC(=O)Cc2cccc3ccccc23)cc1[N+](=O)[O-] (stereo unspecified)	-1	·	0	·	5	-3	·
COc1cc(-c2nnc(SCC(=O)c3cc(C)n(CC4CCCO4)c3C)o2)cc(OC)c1OC (stereo unspecified)	-4	1.2	-3	25	-3	-6	·
COc1ccc(N/C=C2\CCOC2=O)cc1	0	0.88	-1	38	2	1	·
COc1cc(/C=N/n2cnnc2)ccc1OCCOc1ccccc1	-4	-0.6	1	10	-3	-15	·
O=C(COc1ccc([N+](=O)[O-])cc1)NCc1ccncc1	-1	-0.32	3	14	-2	6	·
